# Screening data deposited in PubChem by several laboratories.
# NTR1 ag = agonists of human NTR1, primary screen, imaging, U2OS cells, beta-arrestin-GFP, high content; Neurotensin receptor type 1 (Homo sapiens), P30989; NTR1-U2OS beta-arrestin-GFP spot imaging, agonist mode; activation, % at 20 µM; 330,000 tested, 0.17% active; AID 493036, 2011;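 active = activation at or above 40% of the spot to cytoplasm intensity ratio, with at least 20 cells analyzed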;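 note: 0% = DMSO without peptide and 100% = 100 nM NTR1 peptide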
# Arr AP2 block = inhibitors of beta-arrestin/AP2 binding, primary screen, biochemical, GPCR trafficking, flow cytometry. beta-arrestin 1 C-terminal peptide binding to AP2 beta2-adaptin appendage (human). FITC-arrestin peptide / GST-AP2 beads; AP2 beta2 appendage carries R879A mutation. inhibition, % at 10 µM. 340,000 tested, 0.31% active. AID 504490, 2011;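 active = inhibition above a set limit, near 3 SD of compounds lacking own fluorescence, cut at about 54% in these data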;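 note: plate controls were DMSO wells for no effect and 5 µM unlabelled arrestin peptide for full effect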
#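 System: GST-AP2 R879A glutathione beads. Medium: PBS with 0.05% Tween 20 and 0.1% BSA. Also added: FITC-arrestin peptide, 50 nM. Incubation: 12 min plus 1 h, RT. Measured by: high-throughput flow cytometry of beads, ex 488, em 535 nm. Evaluation: percent drop in bead-associated FITC signal.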
# GRK2 inh = compounds blocking aptamer binding on GRK2 – biochemical, human GRK2, bead flow cytometry, HTS, primary screen. FAM-aptamer displacement from GRK2. AID 488847, 2010. 330,000 tested, 0.59% active. inhibition of aptamer binding, % at 10 µM;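 active = inhibition of aptamer binding above 40%, roughly 3 SD of noise, on plates passing a quality check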;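 note: median bead fluorescence of bound FAM aptamer so fluorescent compounds give negative values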
# TAG inh = inhibitors of triacylglycerol accumulation, primary screen, cell-based, uHTS, fluorescence, H9c2; AID 651582, 2012; inhibition, % at 12.5 µM; 230,000 tested, 0.66% active; H9c2 cells, Nile Red lipid (TAG) fluorescence; cells loaded with 200 µM oleic acid;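 active = pattern-corrected inhibition of lipid staining of at least 50% with the nuclear-stain viability signal not falling by more than 50%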;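 note: 0% = DMSO wells and 100% = triacsin C control wells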
# Beta2AR agonist = beta2AR agonists driving receptor internalization, primary screen, cell-based, FAP fluorogen, flow cytometry. 340,000 tested, 0.43% active. Am2.2-beta2AR cells. Beta-2 adrenergic receptor (Homo sapiens), P07550. response, % (test concentration not listed). AID 504454, 2011;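 active = response above a set limit, near 3 SD of response in nonfluorescent compounds, cut at about 42% in these data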
# Target sequence (P07550 whole entry, looked up): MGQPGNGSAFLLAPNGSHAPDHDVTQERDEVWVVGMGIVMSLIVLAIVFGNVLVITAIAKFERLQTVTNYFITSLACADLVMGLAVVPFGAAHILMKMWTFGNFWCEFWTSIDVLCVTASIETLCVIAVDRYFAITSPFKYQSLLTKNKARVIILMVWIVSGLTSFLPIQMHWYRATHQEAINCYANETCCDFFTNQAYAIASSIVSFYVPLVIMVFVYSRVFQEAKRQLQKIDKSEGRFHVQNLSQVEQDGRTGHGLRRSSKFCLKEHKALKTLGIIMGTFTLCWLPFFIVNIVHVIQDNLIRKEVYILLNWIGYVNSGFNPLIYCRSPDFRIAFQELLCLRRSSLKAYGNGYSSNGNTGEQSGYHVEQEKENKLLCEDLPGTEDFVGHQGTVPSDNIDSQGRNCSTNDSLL
# Hep lipid drop = inhibitors of hepatocyte lipid droplet formation, primary screen, imaging, high-throughput imaging, BODIPY stain; AID 1656, 2009; AML12 mouse hepatocytes, oleate lipid droplets; inhibition, % at 6.5 µM; 240,000 tested, 0.4% active;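 active = lipid droplet intensity inhibited by at least 50%, with more than 500 cells counted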
#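 Material – AML12 mouse liver cells · Also added – oleate loading, 100 µM · Compound dosing – 6.5 µM single-point dosing · Times – overnight treatment with compound plus oleate · Measured by – fluorescence imaging, 20x objective, two fields per well · Read-out – percent inhibition of filter-corrected integrated lipid droplet intensity per well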
# TAG conf = triacylglycerol accumulation inhibitors, retest, confirmation, cell-based, single concentration, Nile Red fluorescence, H9c2; shares compounds with TAG inh; H9c2 lipid accumulation; cells loaded with 200 µM oleic acid; inhibition, % at 12.5 µM; 990 tested, 71% active;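 active = mean inhibition across replicates of 40% or more; inactive = mean inhibition below 40%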;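 note: plate controls were DMSO only wells for no effect and Triacsin C treated wells for full effect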
# Numbers without * were called inactive; x = no result given. In the library only some 2% were active in any assay of this set; here they are far more common.
SMILES,NTR1 ag,Arr AP2 block,GRK2 inh,TAG inh,Beta2AR agonist,Hep lipid drop,TAG conf
Cc1cc(C(=O)COC(=O)c2ccc([N+](=O)[O-])o2)c(C)n1CC1CCCO1 (configuration not stated),4.4,6.1,5.0,71.7*,2.4,-13.3,53.5*
Cc1ccc(-c2nn3c(C)nnc3c3ccccc23)cc1S(=O)(=O)NC(C)c1ccccc1 (configuration not stated),10.3,14.4,0.0,50.3*,25.7,x,53.1*
C[C@@H]1CN([C@@H](C)CO)C(=O)c2cccc(NC(=O)Nc3ccc(F)cc3)c2O[C@@H]1CN(C)Cc1ccc(Oc2ccccc2)cc1,12.6,-3.7,0.0,72.8*,19.7,x,80.7*
O=C(c1ccoc1)N1CCN(c2cc(-c3cccc(F)c3)nc3cc(-c4cccc(Cl)c4)nn23)CC1,x,x,x,56.7*,x,x,49.0*
Cc1cc(C)c(S(=O)(=O)Nc2ccccc2C(=O)N2CCOCC2)c(C)c1,0.7,-14.6,4.0,4.3,10.3,-24.2,x
CCOC(=O)C1=C(C)N(CCCC(=O)O)C(=O)NC1c1cc2ccccc2c2ccccc12 (configuration not stated),2.0,x,4.0,x,x,x,x
Cc1cc(C)n(CCC(=O)N2CCN(S(=O)(=O)c3ccccc3)CC2)n1,-0.4,-6.9,0.0,x,-7.3,-25.7,x
Cc1cc(=O)oc2cc(NC(=O)c3cccc(Br)c3)ccc12,1.1,-7.4,0.0,68.9*,-10.9,-13.1,52.4*
Cc1ccccc1NC(=O)Nc1ccccn1,1.0,-1.6,0.0,x,8.1,3.0,x
CN1CCN(c2ccccc2NC(=O)c2ccccc2F)CC1,1.2,-5.8,2.0,8.5,-0.2,8.5,x
CCN(CC)S(=O)(=O)c1ccc(N2CCc3cc(OC)c(OC)cc3C2)nc1,1.4,-4.0,0.0,x,6.3,-2.7,x
C#CCOCCOCCOCCNc1nc(N2CCN(C(=O)Cn3cc(CCCCN)nn3)CC2)nc(N2CCN(C(=O)Cn3cc(CC(C)O)nn3)CC2)n1 (configuration not stated),1.4,6.1,4.0,-6.1,4.9,14.2,x
Cc1ccccc1NS(=O)(=O)c1cccc(C(=O)Nc2cccc(C(=O)O)c2)c1,0.3,15.5,3.0,-6.0,6.6,-2.5,x
CN(C)c1ncnc2c1ncn2C1OC(CO)C(O)C1O (configuration not stated),2.0,17.3,0.0,75.3*,5.7,-13.6,46.5*
O=C(Nc1ccccc1)c1nc[nH]c1C(=O)NCCCCCCNC(=O)c1[nH]cnc1C(=O)Nc1ccccc1,13.4,0.9,0.0,65.2*,-4.9,x,72.8*
CCOC(=O)c1cc(-c2cccs2)nc2c1c(C)nn2-c1ccccn1,21.8,-18.9,1.0,5.1,4.9,15.0,x
Cc1ccnc2nc(C(=O)OCC(=O)Nc3ccccc3C(C)(C)C)nn12,1.4,-1.1,0.0,-5.5,-1.6,-7.0,x
COc1ccc(-c2sc3ccc(N4CCOCC4)cc3c2C#CCCO)cc1,25.9,17.9,0.0,51.4*,25.4,x,55.0*
N#C/C(=C\c1cc([N+](=O)[O-])c(N2CCCCC2)cc1N1CCCCC1)c1nn(-c2ccccc2)c(N)c1C#N,2.2,-8.9,0.0,50.9*,14.1,x,53.4*
COC(=O)Nc1ccc(OCC(=O)N2CCOCC2)cc1,0.4,-7.7,2.0,x,-1.7,3.5,x
Clc1ccc(CNc2cnccn2)cc1,0.1,0.9,2.0,x,0.6,2.3,x
CCOc1ccc(NC(=O)Cn2nnc(-c3ccccc3F)n2)cc1,-0.2,-0.4,4.0,x,-7.8,-0.2,x
O=C(Cc1cccc(NC(=O)C2CCN(S(=O)(=O)c3cccc([N+](=O)[O-])c3)CC2)c1)Nc1cccc(C(=O)N2CCOCC2)c1,x,3.1,x,17.3,3.2,x,x
COc1ccccc1/C=C1\SC(=S)N(Nc2nc(C)cc(C)n2)C1=O,-0.5,7.9,2.0,x,-5.3,x,x
O=C(CCC1CCCC1)Nc1ccc(OCC(=O)N2CCOCC2)cc1,-0.3,-0.3,0.0,50.8*,0.0,34.5,35.9
SMILES,NTR1 ag,Arr AP2 block,GRK2 inh,TAG inh,Beta2AR agonist,Hep lipid drop,TAG conf
CCCSc1ccc2nc(NC(=O)OC)[nH]c2c1,0.7,4.8,0.0,58.0*,13.3,-95.6,59.8*
Cc1cc(S(=O)(=O)NCC(C)C)ccc1OCC(=O)NCc1ccco1,-0.1,-11.6,0.0,-24.7,2.5,-4.6,x
COC(=O)C1=C(C)N(Cc2ccccc2)C(=NCc2cc(OC)c(OC)c(OC)c2)N[C@H]1c1ccc(Br)cc1,12.4,-3.2,0.0,61.7*,27.8,x,62.5*
O=C(Nc1ccc(Cl)cc1)c1csc([C@@H]2C[C@H](O)[C@@H](CO)O2)n1,x,x,x,54.2*,x,x,-0.5
COc1ccc(C(=O)Oc2cccc(Nc3ncnc4ccccc34)c2)cc1OC,6.2,4.4,0.0,x,-15.5,1.4,x
Cn1cc(/C=N/n2cnc3scc(-c4ccc(Cl)cc4)c3c2=O)c2ccccc21,2.6,2.6,0.0,60.5*,24.7,x,69.4*
COC(=O)[C@]1(CC(C)C)N[C@H](c2ccc(-c3ccc(OC)cc3)cc2)[C@@H]2C(=O)N(C)C(=O)[C@@H]21,0.3,30.9,0.0,54.1*,2.8,x,35.8
COC(=O)[C@]1(CC(C)C)N[C@H](c2ccc(-c3ccc(F)cc3)cc2)[C@@H]2C(=O)N(C)C(=O)[C@@H]21,1.2,-2.8,0.0,55.6*,4.3,x,43.3*
CCOc1ccc(Cc2nnc(SCC(=O)Nc3ccccc3)n(N)c2=O)cc1,3.0,13.6,0.0,50.3*,-0.3,x,68.2*
Cc1ccc(SCc2c(C(=O)N/N=C/c3cccs3)nnn2-c2nonc2N)cc1,x,x,x,4.2,x,x,x
O=C(Nc1ccc(F)cc1)c1cc(Cl)sc1Cl,-1.0,-17.1,0.0,52.2*,-6.1,17.1,-4.2
CC(C)CCOCC(O)CCC(=O)NNC(=S)Nc1ccccc1 (configuration not stated),-1.0,-3.8,2.0,-13.1,-1.9,0.0,x
Cc1ccc(NC(=O)c2cc3ccccc3o2)cc1S(=O)(=O)N(C)C,x,24.3,x,70.4*,-53.4,28.8,25.5
CC(C)CNC(=O)C(=O)NCC1OCCCN1S(=O)(=O)c1ccc2c(c1)OCCO2 (configuration not stated),0.8,4.1,1.0,31.8,-4.0,8.9,x
Oc1ccc2ccccc2c1N=Nc1ccccn1,0.8,30.4,0.0,-56.8,3.8,-20.5,x
COC(=O)C1=C(CS(=O)(=O)c2ccccc2)NC(=O)NC1c1ccc(OC)c(OC)c1 (configuration not stated),-0.4,-9.8,0.0,x,-1.5,-7.3,x
